Assay results published in ChEMBL document CHEMBL3826885, “Similarities and differences in affinity and binding modes of tricyclic pyrimido- and pyrazinoxanthines at human and rat adenosine receptors” (Bioorg Med Chem, 2016).
In brackets after ≈: the same amount, converted by molar mass.

Experiments:
Adenosine receptor A2a [1] = target: Adenosine receptor A2a (Rattus norvegicus, UniProt P30543); assay: Displacement of [3H]MSX2 from adenosine receptor A2a in rat brain striatal membranes; type: cell membranes, Membrane
In short: (§1)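 Native rat receptors: A1 in brain cortical membranes with [3H]CCPA, A2A in brain striatal membranes, from frozen unstripped rat brains. Compounds were first screened at a single high concentration in three independent experiments. Active compounds then had full inhibition curves over at least 3 orders of magnitude of concentration.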

Adenosine receptor A3 [2] = target: T1, Adenosine receptor A3 (Homo sapiens, UniProt P0DMS8); assay: Displacement of [3H]PSB-11 from recombinant human adenosine receptor A3 expressed in CHO cell membranes
T1 sequence (P0DMS8 whole entry): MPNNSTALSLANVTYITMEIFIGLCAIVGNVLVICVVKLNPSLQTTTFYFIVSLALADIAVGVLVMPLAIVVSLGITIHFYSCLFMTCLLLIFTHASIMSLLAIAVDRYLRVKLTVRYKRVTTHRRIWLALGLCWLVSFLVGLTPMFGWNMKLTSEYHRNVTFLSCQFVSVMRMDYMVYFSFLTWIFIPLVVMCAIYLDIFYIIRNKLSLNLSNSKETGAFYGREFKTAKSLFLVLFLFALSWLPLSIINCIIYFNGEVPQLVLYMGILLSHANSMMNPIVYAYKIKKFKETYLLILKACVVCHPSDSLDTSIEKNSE

Adenosine receptor A1 [3] = target: T2, Adenosine receptor A1 (Rattus norvegicus, UniProt P25099); assay: Displacement of [3H]CCPA from adenosine receptor A1 in rat brain cortical membranes; type: cell membranes
T2 sequence (P25099 whole entry): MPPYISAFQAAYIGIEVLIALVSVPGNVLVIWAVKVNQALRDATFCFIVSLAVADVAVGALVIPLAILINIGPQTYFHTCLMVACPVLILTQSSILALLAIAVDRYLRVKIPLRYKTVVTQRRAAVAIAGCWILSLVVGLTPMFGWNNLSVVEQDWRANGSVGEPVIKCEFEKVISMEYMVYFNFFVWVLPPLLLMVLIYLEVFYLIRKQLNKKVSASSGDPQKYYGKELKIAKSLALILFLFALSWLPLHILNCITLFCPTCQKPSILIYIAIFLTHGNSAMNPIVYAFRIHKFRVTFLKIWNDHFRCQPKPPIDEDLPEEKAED
In short: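 Native rat receptors: A1 in brain cortical membranes with [3H]CCPA, A2A in brain striatal membranes, from frozen unstripped rat brains. Compounds were first screened at a single high concentration in three independent experiments.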

[4] = target: T3, Adenosine receptor A3 (Homo sapiens) (UniProt P0DMS8); assay: Displacement of [3H]PSB11 from recombinant human adenosine receptor A3 expressed in CHO cell membranes at 1 uM
T3 sequence (whole entry): T1 sequence (P0DMS8 whole entry)
In short: (§2)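 Membranes came from CHO cells expressing recombinant receptors (human A1, A2A, A2B, A3; rat A2B, A3). Radioligands were [3H]CCPA for A1 and [3H]PSB-11 or [3H]NECA for A3. A single high concentration was screened first, in three experiments for A1/A2A and two for A2B/A3. Full inhibition curves spanning at least 3 log units were run for potent compounds.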

[5] = target: T4, Adenosine receptor A2b (Rattus norvegicus) (UniProt P29276); assay: Displacement of [3H]PSB-603 from recombinant rat adenosine receptor A2b expressed in CHO cell membranes at 1 uM; in short: as §2
T4 sequence (whole entry): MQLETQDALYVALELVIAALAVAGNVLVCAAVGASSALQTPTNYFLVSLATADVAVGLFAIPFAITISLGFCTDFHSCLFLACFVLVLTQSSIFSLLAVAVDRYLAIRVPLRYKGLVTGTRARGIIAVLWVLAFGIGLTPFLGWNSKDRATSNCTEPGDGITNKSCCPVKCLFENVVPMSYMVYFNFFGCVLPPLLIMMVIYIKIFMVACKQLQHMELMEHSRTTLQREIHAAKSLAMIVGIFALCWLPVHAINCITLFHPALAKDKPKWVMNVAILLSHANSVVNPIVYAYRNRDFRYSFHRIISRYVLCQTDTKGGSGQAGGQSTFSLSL

Adenosine receptor A2a [6] = target: T5, Adenosine receptor A2a (Homo sapiens, UniProt P29274); assay: Displacement of [3H]MSX2 from recombinant human adenosine receptor A2a expressed in CHO cell membranes; in short: as §2
[7] = target: T6, Adenosine receptor A1 (Homo sapiens) (UniProt P30542); assay: Displacement of [3H]CCPA from recombinant human adenosine receptor A1 expressed in CHO cell membranes at 1 uM; in short: as §2
T6 sequence (whole entry): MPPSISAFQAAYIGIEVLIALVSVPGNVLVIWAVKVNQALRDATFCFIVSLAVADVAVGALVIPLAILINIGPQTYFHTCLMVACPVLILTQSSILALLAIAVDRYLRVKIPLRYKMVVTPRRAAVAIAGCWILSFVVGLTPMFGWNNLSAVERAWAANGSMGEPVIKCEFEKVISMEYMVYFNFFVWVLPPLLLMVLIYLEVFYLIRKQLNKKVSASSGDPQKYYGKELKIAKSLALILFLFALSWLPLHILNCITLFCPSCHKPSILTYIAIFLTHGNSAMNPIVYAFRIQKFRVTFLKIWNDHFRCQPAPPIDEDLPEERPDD

Adenosine receptor A2a [8] = target: T5, Adenosine receptor A2a; assay: Displacement of [3H]MSX2 from recombinant human adenosine receptor A2a expressed in CHO cell membranes at 1 uM; in short: as §2
Adenosine receptor A2b [9] = target: T7, Adenosine receptor A2b (Homo sapiens, UniProt P29275); assay: Displacement of [3H]PSB-603 from recombinant human adenosine receptor A2b expressed in CHO cell membranes
T7 sequence (P29275 whole entry): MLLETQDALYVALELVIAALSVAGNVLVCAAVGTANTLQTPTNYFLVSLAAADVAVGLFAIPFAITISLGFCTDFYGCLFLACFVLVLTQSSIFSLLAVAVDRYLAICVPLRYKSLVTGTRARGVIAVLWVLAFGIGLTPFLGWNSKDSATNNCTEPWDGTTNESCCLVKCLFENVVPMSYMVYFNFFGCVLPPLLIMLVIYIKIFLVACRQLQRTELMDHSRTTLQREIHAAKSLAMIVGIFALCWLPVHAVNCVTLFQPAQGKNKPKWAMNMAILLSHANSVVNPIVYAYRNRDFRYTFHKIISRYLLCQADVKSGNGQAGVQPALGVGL
In short: (§3)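 Membranes came from CHO cells expressing recombinant receptors (human A1, A2A, A2B, A3; rat A2B, A3). Radioligands were [3H]CCPA for A1 and [3H]PSB-11 or [3H]NECA for A3. A single high concentration was screened first, in three experiments for A1/A2A and two for A2B/A3.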

[10] = target: T8, Adenosine receptor A3 (Rattus norvegicus) (UniProt P28647); assay: Displacement of [3H]NECA from recombinant rat adenosine receptor A3 expressed in CHO cell membranes at 1 uM; in short: as §2
T8 sequence (whole entry): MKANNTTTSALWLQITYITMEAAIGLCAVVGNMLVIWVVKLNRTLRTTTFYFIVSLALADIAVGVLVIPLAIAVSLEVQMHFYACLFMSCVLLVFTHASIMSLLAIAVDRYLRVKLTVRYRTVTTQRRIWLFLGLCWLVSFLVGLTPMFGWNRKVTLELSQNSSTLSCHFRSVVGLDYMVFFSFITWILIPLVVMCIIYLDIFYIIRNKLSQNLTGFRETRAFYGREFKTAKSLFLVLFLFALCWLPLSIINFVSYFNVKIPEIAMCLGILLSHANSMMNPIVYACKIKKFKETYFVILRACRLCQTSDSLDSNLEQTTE

Adenosine receptor A1 [11] = target: T9, Adenosine receptor A1 (Homo sapiens, UniProt P30542); assay: Displacement of [3H]CCPA from recombinant human adenosine receptor A1 expressed in CHO cell membranes; in short: as §2
T9 sequence (P30542 whole entry): T6 sequence (whole entry)

[12] = target: Adenosine receptor A2a (Rattus norvegicus) (UniProt P30543); assay: Displacement of [3H]MSX2 from Adenosine receptor A2a in rat brain striatal membranes at 1 uM; type: cell membranes; details: Membrane; in short: as §1
Adenosine receptor A3 [13] = target: T10, Adenosine receptor A3 (Rattus norvegicus, UniProt P28647); assay: Displacement of [3H]NECA from recombinant rat adenosine receptor A3 expressed in CHO cell membranes; in short: as §3
T10 sequence (P28647 whole entry): T8 sequence (whole entry)

Adenosine receptor A2b [14] = target: T11, Adenosine receptor A2b (Rattus norvegicus, UniProt P29276); assay: Displacement of [3H]PSB-603 from recombinant rat adenosine receptor A2b expressed in CHO cell membranes; in short: as §3
T11 sequence (P29276 whole entry): T4 sequence (whole entry)

[15] = target: T12, Adenosine receptor A1 (Rattus norvegicus) (UniProt P25099); assay: Displacement of [3H]CCPA from adenosine receptor A1 in rat brain cortical membranes at 1 uM; type: cell membranes; in short: as §1
T12 sequence (whole entry): T2 sequence (P25099 whole entry)

[16] = target: T13, Adenosine receptor A2b (Homo sapiens) (UniProt P29275); assay: Displacement of [3H]PSB-603 from recombinant human adenosine receptor A2b expressed in CHO cell membranes at 1 uM; in short: as §2
T13 sequence (whole entry): T7 sequence (P29275 whole entry)

[17] = target: T12, Adenosine receptor A1 (Rattus norvegicus); assay: Displacement of [3H]CCPA from adenosine receptor A1 in rat brain cortical membranes at 10 uM; type: cell membranes; details: 10 uM; in short: as §1
[18] = Solubility of compound in water at 20 degC by UV-spectroscopic analysis; type: physicochemical
In short: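 Suspensions were boiled 5 min, left overnight at 20 °C, and filtered. Filtrates were diluted 10-80-fold in MeOH and read by UV in MeOH/H2O (90% v/v). Concentration came from standard curves of seven concentrations from 10^-3 to 10^-1 mg/mL, using linear regression of two neighbouring points and multiplying by the dilution.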

Adenosine receptor A2a [19] = target: T5, Adenosine receptor A2a; assay: Antagonist activity at human adenosine receptor A2a expressed in CHO cell membranes assessed as inhibition of NECA-induced cAMP accumulation incubated for 15 mins in presence of [3H]cAMP by liquid scintillation counting; type: functional
In short: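 Stably transfected CHO cells (human A2A or A2B) grown in DMEM-F12 with 10% FCS at 37 °C, 5% CO2. The cells were seeded at 200,000/well, washed after 24 h and held 2 h in HBSS (pH 7.3) with 1 U/ml adenosine deaminase. Ro20-1724 was added to 40 µM final for 15 min, then NECA dilutions ± one fixed test concentration in 2.5% DMSO, in duplicate.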

T5 sequence (P29274 whole entry): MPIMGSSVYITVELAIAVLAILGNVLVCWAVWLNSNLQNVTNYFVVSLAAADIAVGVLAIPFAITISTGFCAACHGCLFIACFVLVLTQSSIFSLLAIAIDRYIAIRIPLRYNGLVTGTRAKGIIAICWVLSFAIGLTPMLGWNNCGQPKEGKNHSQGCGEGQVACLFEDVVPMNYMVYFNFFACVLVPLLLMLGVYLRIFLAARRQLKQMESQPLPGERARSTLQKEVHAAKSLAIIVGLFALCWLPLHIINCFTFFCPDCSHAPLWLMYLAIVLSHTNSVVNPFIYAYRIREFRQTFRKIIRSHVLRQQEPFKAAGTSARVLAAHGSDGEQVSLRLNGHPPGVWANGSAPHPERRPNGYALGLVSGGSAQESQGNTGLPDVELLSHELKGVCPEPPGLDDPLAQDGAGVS
Sequence of Adenosine receptor A2a (Rattus norvegicus, UniProt P30543) (P30543 whole entry): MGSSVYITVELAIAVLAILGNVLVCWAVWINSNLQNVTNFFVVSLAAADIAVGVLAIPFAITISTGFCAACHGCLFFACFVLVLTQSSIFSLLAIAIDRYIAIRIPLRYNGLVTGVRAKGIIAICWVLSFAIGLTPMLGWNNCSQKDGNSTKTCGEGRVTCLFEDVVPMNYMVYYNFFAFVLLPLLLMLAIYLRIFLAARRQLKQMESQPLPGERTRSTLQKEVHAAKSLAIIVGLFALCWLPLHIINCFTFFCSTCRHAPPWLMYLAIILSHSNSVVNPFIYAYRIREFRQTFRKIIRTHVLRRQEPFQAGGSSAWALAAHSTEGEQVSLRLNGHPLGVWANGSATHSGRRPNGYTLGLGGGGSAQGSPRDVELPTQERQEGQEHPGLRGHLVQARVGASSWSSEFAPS
Sequence of Adenosine receptor A2a (Rattus norvegicus) (P30543 whole entry): as above

| Structure (SMILES) | Ki (Adenosine receptor A2a [1]) [nM] | Ki (Adenosine receptor A3 [2]) [nM] | Ki (Adenosine receptor A1 [3]) [nM] | inhibition [4] [%] | inhibition [5] [%] | Ki (Adenosine receptor A2a [6]) [nM] | inhibition [7] [%] | inhibition (Adenosine receptor A2a [8]) [%] | Ki (Adenosine receptor A2b [9]) [nM] | inhibition [10] [%] | Ki (Adenosine receptor A1 [11]) [nM] | inhibition [12] [%] | Ki (Adenosine receptor A3 [13]) [nM] | Ki (Adenosine receptor A2b [14]) [nM] | inhibition [15] [%] | inhibition [16] [%] | inhibition [17] [%] | solubility [18] [µg/mL] | Kb (Adenosine receptor A2a [19]) [nM] |
| --- | --- | --- | --- | --- | --- | --- | --- | --- | --- | --- | --- | --- | --- | --- | --- | --- | --- | --- | --- |
| CCCCn1c(=O)c2c(nc3n2CCCN3c2ccc(OCCN(CC)CC)cc2)n(CCCC)c1=O | 1460 | > 1000 | 137 | 44 | 6 | 1010 | 30 | 54 | > 1000 | 16 | 1190 | 49 | > 1000 | > 1000 | 55 | 6 | – | – | – |
| CCN(CC)CCOc1ccc(CCN2CCn3c(nc4c3c(=O)n(C)c(=O)n4C)C2)cc1 | 7850 | > 1000 | > 10000 | 0 | – | – | – | – | > 1000 | – | – | – | – | – | – | 19 | 42 | – | – |
| CCCCn1c(=O)c2c(nc3n2CCCN3c2ccc(OCCN(C)C)cc2)n(CCCC)c1=O | 1050 | > 1000 | 56 | 38 | 9 | 1030 | 43 | 52 | > 1000 | 15 | 539 | 47 | > 1000 | > 1000 | 72 | 40 | – | 255 (≈ 528 µM) | – |
| Cn1c(=O)c2c(nc3n2CCCN3CCc2ccc(O)cc2)n(C)c1=O | – | – | – | – | – | – | – | – | – | – | – | – | – | – | – | – | – | – | 2220 |
| COc1ccc(CCN2CCCn3c2nc2c3c(=O)n(C)c(=O)n2C)cc1 | – | – | – | – | – | – | – | – | – | – | – | – | – | – | – | – | – | 63 (≈ 171 µM) | – |
| CCCCn1c(=O)c2c(nc3n2CCCN3c2ccc(OCCN3CCCCC3)cc2)n(CCCC)c1=O | 1480 | – | 127 | 48 | 9 | 921 | 42 | 53 | > 1000 | 20 | 713 | 49 | > 1000 | > 1000 | 65 | 41 | – | – | – |
